{"source": "ChEMBL document CHEMBL5634098", "about": "“Hydrophobicity modulation via the substituents at positions 2 and 4 of 1,3,5-triazine to enhance therapeutic ability against Alzheimer's disease for potent serotonin 5-HT6R agents” (Eur J Med Chem, 2023)", "key": {"[1]": {"tested_on": "Rattus norvegicus", "experiment": "Reversal of MK-801 induced memory impairment in Wistar rat assessed as total exploratory time at 1 mg/kg, ip pretreated for 30 mins followed by MK-801 administration and measured after 30 mins by novel object recognition test (reference value: 39.29 +/- 3.44 sec)", "assay_type": "functional", "conditions": "time 60 min"}, "[2]": {"molecular_target": "5-hydroxytryptamine receptor 7 (Homo sapiens, UniProt P34969)", "sequence (P34969 whole entry)": "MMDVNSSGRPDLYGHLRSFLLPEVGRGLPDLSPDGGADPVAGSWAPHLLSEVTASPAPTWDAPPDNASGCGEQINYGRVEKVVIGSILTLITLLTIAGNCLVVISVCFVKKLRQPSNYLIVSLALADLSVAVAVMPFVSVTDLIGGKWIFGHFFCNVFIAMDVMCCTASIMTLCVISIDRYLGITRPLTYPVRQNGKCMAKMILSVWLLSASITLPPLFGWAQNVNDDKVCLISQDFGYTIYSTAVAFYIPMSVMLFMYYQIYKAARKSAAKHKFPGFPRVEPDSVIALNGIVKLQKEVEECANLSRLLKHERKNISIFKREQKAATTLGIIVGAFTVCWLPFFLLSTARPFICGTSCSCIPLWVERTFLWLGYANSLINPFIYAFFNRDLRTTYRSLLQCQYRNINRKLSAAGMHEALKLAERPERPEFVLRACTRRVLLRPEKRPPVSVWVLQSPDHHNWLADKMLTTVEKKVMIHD", "experiment": "Displacement of [3H]-5-CT from human 5-HT7 receptor expressed in HEK293 cell membranes assessed as inhibition constant incubated for 1 hr by Microbeta plate reader based analysis", "parameters": "species or system Membrane"}, "[3]": {"experiment": "Aqueous solubility of compound at 10 mg boiled for 5 mins and incubated overnight by UV spectroscopy", "assay_type": "physicochemical", "conditions": "aqueous medium"}, "[4]": {"tested_on": "HepG2", "experiment": "Cytotoxicity against human HepG2 cells assessed as reduction in cell viability at 100 uM incubated for 72 hrs by MTS assay", "assay_type": "toxicity, cell-based", "conditions": "hepg2, 72 h", "how_it_was_run": "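HepG2 hepatoma cells exposed 72 h to compounds at 1, 10, 50 and 100 μM; doxorubicin 1 μM as positive control, 1% DMSO in growth medium as negative control. Viability read by MTS assay, absorbance 490 nm.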"}, "[5]": {"tested_on": "Rattus norvegicus", "experiment": "Reversal of MK-801 induced memory impairment in Wistar rat assessed as total exploratory time at 3 mg/kg, ip pretreated for 30 mins followed by MK-801 administration and measured after 30 mins by novel object recognition test (reference value: 39.29 +/- 3.44 sec)", "assay_type": "functional", "conditions": "time 60 min, 1 h"}, "[6]": {"molecular_target": "T1, 5-hydroxytryptamine receptor 1A (Homo sapiens, UniProt P08908)", "T1 sequence (P08908 whole entry)": "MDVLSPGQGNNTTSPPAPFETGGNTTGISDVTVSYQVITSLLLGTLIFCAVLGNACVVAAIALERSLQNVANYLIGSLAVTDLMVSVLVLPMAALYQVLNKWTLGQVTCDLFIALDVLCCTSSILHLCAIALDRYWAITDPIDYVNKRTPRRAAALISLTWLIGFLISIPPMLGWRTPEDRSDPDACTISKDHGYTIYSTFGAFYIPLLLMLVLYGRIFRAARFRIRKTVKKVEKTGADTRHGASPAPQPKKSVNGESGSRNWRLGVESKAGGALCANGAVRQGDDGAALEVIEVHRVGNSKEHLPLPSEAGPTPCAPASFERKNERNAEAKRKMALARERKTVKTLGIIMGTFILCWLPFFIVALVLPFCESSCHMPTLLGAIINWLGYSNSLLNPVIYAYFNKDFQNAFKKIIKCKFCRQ", "experiment": "Displacement of [3H]-8-OH-DPAT from human 5-HT1A receptor expressed in HEK293 cell membranes assessed as inhibition constant incubated for 1 hr by Microbeta plate reader based analysis", "parameters": "species or system Membrane"}, "[7]": {"molecular_target": "D(2) dopamine receptor (Homo sapiens, UniProt P14416)", "sequence (P14416 whole entry)": "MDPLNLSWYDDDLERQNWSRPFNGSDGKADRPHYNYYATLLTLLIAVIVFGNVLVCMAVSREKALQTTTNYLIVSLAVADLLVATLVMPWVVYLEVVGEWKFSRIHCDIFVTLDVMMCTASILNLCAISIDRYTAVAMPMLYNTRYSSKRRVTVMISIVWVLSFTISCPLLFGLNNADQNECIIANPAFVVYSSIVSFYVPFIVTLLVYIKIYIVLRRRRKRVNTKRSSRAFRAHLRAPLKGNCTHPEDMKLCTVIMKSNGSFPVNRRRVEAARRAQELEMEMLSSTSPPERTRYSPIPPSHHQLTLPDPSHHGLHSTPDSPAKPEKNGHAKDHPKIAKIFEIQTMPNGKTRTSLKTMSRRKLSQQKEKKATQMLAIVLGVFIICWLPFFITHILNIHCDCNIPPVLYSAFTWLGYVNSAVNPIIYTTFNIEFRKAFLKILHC", "experiment": "Displacement of [3H]-raclopride from human D2 receptor expressed in HEK293 cell membranes assessed as inhibition constant incubated for 1 hr by Microbeta plate reader based analysis", "parameters": "species or system Membrane"}, "[8]": {"experiment": "Effect on Wistar rat memory assessed as total exploratory time in T2 session at 1 mg/kg, ip measured after 60 mins by novel object recognition test (reference value: 31.86 +/- 2.15 sec)", "assay_type": "toxicity, organism-based", "conditions": "in vivo, 1 h", "how_it_was_run": "(§1)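 Rats given compound i.p. (2 mL/kg; vehicle 1% Tween 80) 60 min before T1 familiarization phase, without MK-801; doses 0.1–3 mg/kg. T2 recognition session 3 min; discrimination index (EB − EA)/(EA + EB) and total exploration time of both objects recorded; n = 6–8; mean ± SEM, one-way ANOVA/Bonferroni.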"}, "[9]": {"experiment": "Effect on Wistar rat memory assessed as total exploratory time in T2 session at 0.1 mg/kg, ip measured after 60 mins by novel object recognition test (reference value: 31.86 +/- 2.15 sec)", "assay_type": "toxicity, organism-based", "conditions": "in vivo, 1 h", "how_it_was_run": "as §1"}, "[10]": {"experiment": "Metabolic stability at phase II in rat liver microsomes assessed as compound remaining at 50 uM preincubated for 5 mins followed by UDPGA and NADPH addition and measured after 1 hr by LC-MS analysis", "assay_type": "ADME, Microsome", "conditions": "time 65 min, read-out: Stability"}, "[11]": {"molecular_target": "5-hydroxytryptamine receptor 2A (Homo sapiens, UniProt P28223)", "sequence (P28223 whole entry)": "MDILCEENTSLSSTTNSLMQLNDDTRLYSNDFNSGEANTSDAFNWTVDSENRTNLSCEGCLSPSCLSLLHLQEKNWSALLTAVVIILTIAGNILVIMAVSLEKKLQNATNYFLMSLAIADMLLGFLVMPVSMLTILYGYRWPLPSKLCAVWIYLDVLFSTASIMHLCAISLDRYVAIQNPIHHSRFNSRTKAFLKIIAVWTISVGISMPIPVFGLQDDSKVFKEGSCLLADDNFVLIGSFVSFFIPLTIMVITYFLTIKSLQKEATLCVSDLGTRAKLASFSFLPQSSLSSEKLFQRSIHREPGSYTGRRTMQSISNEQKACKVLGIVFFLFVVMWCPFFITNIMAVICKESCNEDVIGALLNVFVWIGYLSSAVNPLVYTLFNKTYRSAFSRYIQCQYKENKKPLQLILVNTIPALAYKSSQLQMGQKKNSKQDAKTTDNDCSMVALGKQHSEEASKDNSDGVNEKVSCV", "experiment": "Displacement of [3H]-ketanserin from human 5-HT2A receptor expressed in HEK293 cell membranes assessed as inhibition constant incubated for 1 hr by Microbeta plate reader based analysis", "parameters": "species or system Membrane"}, "[12]": {"tested_on": "Rattus norvegicus", "experiment": "Reversal of MK-801 induced memory impairment in Wistar rat assessed as total exploratory time at 0.3 mg/kg, ip pretreated for 30 mins followed by MK-801 administration and measured after 30 mins by novel object recognition test (reference value: 39.29 +/- 3.44 sec)", "assay_type": "functional", "conditions": "time 60 min, 1 h"}, "[13]": {"tested_on": "Rattus norvegicus", "experiment": "Reversal of MK-801 induced memory impairment in Wistar rat assessed as total exploratory time at 0.1 mg/kg, ip pretreated for 30 mins followed by MK-801 administration and measured after 30 mins by novel object recognition test (reference value: 39.29 +/- 3.44 sec)", "assay_type": "functional", "conditions": "time 60 min, 1 h"}, "[14]": {"experiment": "Effect on Wistar rat memory assessed as total exploratory time in T2 session at 0.3 mg/kg, ip measured after 60 mins by novel object recognition test (reference value: 31.86 +/- 2.15 sec)", "assay_type": "toxicity, organism-based", "conditions": "in vivo, 1 h", "how_it_was_run": "as §1"}, "[15]": {"experiment": "Permeability of compound at 200 uM incubated for 5 hrs by PAMPA assay", "assay_type": "ADME", "conditions": "read-out: permeability"}, "[16]": {"experiment": "Effect on Wistar rat memory assessed as total exploratory time in T2 session at 3 mg/kg, ip measured after 60 mins by novel object recognition test (reference value: 31.86 +/- 2.15 sec)", "assay_type": "toxicity, organism-based", "conditions": "in vivo, 1 h", "how_it_was_run": "as §1"}}, "note": "“And” between values parts separate entries of the source, which are not always exact repeats. Equal entries are not always repeated.", "data": [{"smiles": "CCC(Oc1cc(F)ccc1F)c1nc(N)nc(N2CCN(C)CC2)n1", "note": "(stereo unspecified)", "values": [{"measurement": "Time", "setting": "[1]", "result": 32.57, "unit": "s"}, {"measurement": "Ki", "setting": "[2]", "result": 11.5, "unit": "µM"}, {"measurement": "solubility at 5 min", "setting": "[3]", "result": "79 µg/mL and 217 µM"}, {"measurement": "Activity", "setting": "[4]", "result": "Non-Toxic"}, {"measurement": "Time", "setting": "[5]", "result": 27.75, "unit": "s"}, {"measurement": "Ki", "setting": "[6]", "result": 3.04, "unit": "µM"}, {"measurement": "Ki", "setting": "[7]", "result": 1.63, "unit": "µM"}, {"measurement": "Time", "setting": "[8]", "result": 39.38, "unit": "s"}, {"measurement": "Time", "setting": "[9]", "result": 38.29, "unit": "s"}, {"measurement": "remaining at 1 h, 50 µM", "setting": "[10]", "result": 82.6, "unit": "%"}, {"measurement": "Ki", "setting": "[11]", "result": 0.573, "unit": "µM"}, {"measurement": "Time", "setting": "[12]", "result": 31, "unit": "s"}, {"measurement": "Time", "setting": "[13]", "result": 33.25, "unit": "s"}, {"measurement": "Time", "setting": "[14]", "result": 34.63, "unit": "s"}, {"measurement": "Papp at 5 h, 200 µM", "setting": "[15]", "result": 20.6, "unit": "×10⁻⁶ cm/s"}, {"measurement": "Time", "setting": "[16]", "result": 31.63, "unit": "s"}]}]}
